Reference: ChEMBL document CHEMBL4513216, “Probing the Open Global Health Chemical Diversity Library for Multistage-Active Starting Points for Next-Generation Antimalarials” (ACS Infect Dis, 2020)

Assay: Toxicity liver stage against HepG2, at 10uM
Assay type: cell-based
Set-up: test concentration 10 uM, cell line HepG2-A16-CD81EGFP
Conditions: human, HepG2-A16-CD81EGFP cells; read-out: INHIBITION
In short: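 Uninfected HepG2-A16-CD81EGFP cells, 3 × 10^3 per well, 1536-well, plated on prespotted compound at 10 μM final, parasite-free screening media added to match infected plates; puromycin 10 μM positive, DMSO 0.5% negative; run in parallel with 48 h PbLuc assay at 37 °C, 5% CO2; viability by CellTiter-Glo luminescence, normalized to controls.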

First: CCS(=O)(=O)c1ccc2oc([C@H]3CCN(Cc4ccccn4)C3)nc2c1
Second: O=C(CCCc1ccccn1)Nc1cccc(N2CCCNC2=O)c1
The cytotoxicity at 10 µM of the first is lower: -0.125% for the first, 1.94% for the second.

Going from O=C([C@@H]1Cc2[nH]cnc2CN1CC1CC1)N1CCCC1 to Cc1cccn2cc(C(=O)N3CCCN(CC4CC4)C(C(C)C)C3)nc12 (stereo unspecified), the cytotoxicity at 10 µM falls from 2.5% to 1.46%.

First: O=C1CC(c2ccccc2)c2c(c(C(=O)O)cn2-c2ccccc2)N1 (stereo unspecified)
Second: Cc1ccc(C(=O)NCC2CCN(C)c3ccccc32)c(=O)[nH]1 (stereo unspecified)
The cytotoxicity at 10 µM of the first is lower: -0.0616% for the first, 12.6% for the second.

Going from CN(C)S(=O)(=O)N1CCN(C(=O)c2cc(-c3ccc(Br)s3)n[nH]2)CC1 to CC1CN=C(N2CCN(C(=O)Nc3nc(-c4ccccc4)ns3)CC2)S1 (stereo unspecified), the cytotoxicity at 10 µM rises from -2.66% to 10.6%.

Going from CN(C)C(=O)N1Cc2ccccc2C2(CCN(C3CCOCC3)CC2)C1 to Cc1ncsc1CN1CC[C@H]2OCC[C@@]2(C(=O)N2CCOCC2)C1, the cytotoxicity at 10 µM falls from 7.21% to 6.91%.

First: CC(C)CNC(=O)N1C[C@H]2CCN[C@H]2C1
Second: CNC(=O)[C@H]1C[C@@H]2CN(C(=O)c3ccc(C)nc3)C[C@@H]2N1C(C)C
The cytotoxicity at 10 µM of the first is higher: 7.12% for the first, -116% for the second.

First: C[C@@H]1CN(C(=O)c2ccccc2F)C[C@]12CCN(CCN(C)C)C2=O
Second: O=S(=O)(NCC1CCCN(Cc2ccccc2F)C1)C1CC1 (stereo unspecified)
The cytotoxicity at 10 µM of the first is higher: 3% for the first, -8.27% for the second.

First: CCc1cnc(N2CCC3(CC2)CCN(c2cnn(C)c2)C3=O)nc1
Second: CN(C)C(=O)CN1CCC2(CCCN(c3ncc(F)cn3)C2)C1=O (stereo unspecified)
The cytotoxicity at 10 µM of the first is lower: -2.2% for the first, 9.51% for the second.

First: CNC(=O)C1CCC2(CCN(c3ncc(C)cn3)CC2)CO1 (stereo unspecified)
Second: COc1cccc(CN2CCC3(CC2)CCN(c2ncccn2)C3)c1
The cytotoxicity at 10 µM of the first is higher: -4.66% for the first, -7.46% for the second.

Compared with CC(C)CNc1nc(C(=O)/N=c2\[nH]nc(C(C)(C)C)s2)cs1, CC(=O)Nc1nc(CN2CCn3c(C)nnc3C2)cs1 is lower in cytotoxicity at 10 µM: 9.6% for the first, -1.68% for the second.

Compared with CC(C)CC(=O)N1CCCn2cnc(CN3CCCC3=O)c2C1, Cc1cc(CN(C)C(=O)C2CCC(=O)N(CC3CCCCC3)C2)n[nH]1 (stereo unspecified) is higher in cytotoxicity at 10 µM: -6.42% for the first, 1.85% for the second.

Going from CCn1ccc(-c2cc(C(=O)O)n3nc(C(F)(F)F)c(Br)c3n2)n1 to O=C(O)CSc1nc(-c2ccc3c(c2)CCC3)n[nH]1, the cytotoxicity at 10 µM rises from -1.47% to 1.88%.

Compared with CNS(=O)(=O)c1cccc(CNCc2ccsc2)c1, CNS(=O)(=O)c1cccc(CNC(=O)c2cnn(C)c2C)c1 is higher in cytotoxicity at 10 µM: -2.54% for the first, 0.857% for the second.

Going from Cc1nn(C)c(Cl)c1C1CCCN1c1ncnc2c1CCC2 (stereo unspecified) to Cc1nn(C)c(Cl)c1C1CCCN1Cc1cccc(C(N)=O)c1 (stereo unspecified), the cytotoxicity at 10 µM falls from 19.1% to -6.22%.

Compared with CCCn1cc(NC(=O)Nc2ccc(F)c(C(=O)NC)c2)cn1, COc1cc(CNC(=O)c2cc(Cl)ccc2F)ccn1 is lower in cytotoxicity at 10 µM: 6.98% for the first, -2.69% for the second.

First: CCOc1ccccc1C(=O)NCc1nncn1C1CC1
Second: O=C(NCc1ccccc1Cn1cncn1)C1CCC1
The cytotoxicity at 10 µM of the first is higher: 3.3% for the first, -4.43% for the second.

First: CC(NC(=O)NC1CC1)c1nc(-c2ccccc2)cs1 (stereo unspecified)
Second: O=C1C[C@@H]2CC[C@H](CN1)N2C(=O)CCc1ccccc1
The cytotoxicity at 10 µM of the first is lower: -5.83% for the first, -0.0739% for the second.

Compared with CCOCCN1CCN(CCOC)CC1C (stereo unspecified), CCOCC1CN(Cc2nccs2)Cc2nn(CC3CC3)cc21 (stereo unspecified) is higher in cytotoxicity at 10 µM: -4.2% for the first, -1.81% for the second.

First: OC(CNCCn1cccn1)COc1cccc(C(F)(F)F)c1 (stereo unspecified)
Second: O=C(CCCOc1ccc(F)cc1F)N1CCCC(n2cccn2)C1 (stereo unspecified)
The cytotoxicity at 10 µM of the first is lower: -19.7% for the first, -4.75% for the second.

Going from O=C(NC1CCC(O)CC1)c1cnc2c(cnn2C2CCCC2)c1 (stereo unspecified) to CC(=O)Nc1cccc(C(=O)Nc2cnc3n2CCCC3)c1, the cytotoxicity at 10 µM rises from -3.79% to 4.36%.

First: COc1ccc(CNCC2CN(C3CC3)CCO2)cc1F (stereo unspecified)
Second: Cc1nc(CN(C)C2CCN(CCc3cnn(C)c3)C2)no1 (stereo unspecified)
The cytotoxicity at 10 µM of the first is lower: -12.4% for the first, 3.63% for the second.

First: Cc1ccc(C)c(S(=O)(=O)CCN2CCCC2Cn2cncn2)c1 (stereo unspecified)
Second: Cc1cnn(CC2CCCN2C(=O)c2cccc3c2OCO3)c1 (stereo unspecified)
The cytotoxicity at 10 µM of the first is lower: -8.5% for the first, -5.25% for the second.

Compared with Cc1nc(CN(C)Cc2cc3c(cc2OC(F)F)OCO3)oc1C, CCN(Cc1nc2c(cnn2C)c(=O)[nH]1)c1cc(C)ccc1C is lower in cytotoxicity at 10 µM: 2.22% for the first, -11.3% for the second.

Going from CC(=O)NCCNC(=O)NCCCc1cccc(F)c1 to O=C(CCCOc1ccccc1F)Nc1cc[nH]n1, the cytotoxicity at 10 µM falls from 10.5% to -11%.

Compared with Cc1ccc(S(N)(=O)=O)cc1C(=O)NCC1Cc2ccccc2O1 (stereo unspecified), CN(Cc1ccc(Br)s1)Cn1nc(-c2ccccc2)oc1=O is higher in cytotoxicity at 10 µM: 3.04% for the first, 4.86% for the second.

First: Cc1cccc(N(C)Cc2nc3c(cnn3C)c(=O)[nH]2)c1C
Second: Cc1cc(C)n(CCNC(=O)c2ncc[nH]2)c(=O)n1
The cytotoxicity at 10 µM of the first is lower: -9.23% for the first, 2.84% for the second.

Compared with CCc1cnc(CN2CCC(O)(c3cc(OC)cc(OC)c3)CC2)o1, COc1cccc(N2CCN(Cc3nccc(OC)c3OC)CC2=O)c1 is higher in cytotoxicity at 10 µM: -0.276% for the first, 3.63% for the second.

First: CN(C(=O)CNc1ccc(C#N)cc1)C1CCN(c2ccccn2)CC1
Second: CCOc1ncccc1CNC(=O)N1CCC(n2cncn2)CC1
The cytotoxicity at 10 µM of the first is higher: 18.7% for the first, -1.26% for the second.

First: CC(C)c1nc2n(n1)CC(NCCc1cccs1)CC2 (stereo unspecified)
Second: Cn1cc(Cl)c(CN(Cc2ccsc2)CC2CCCO2)n1 (stereo unspecified)
The cytotoxicity at 10 µM of the first is lower: -5.71% for the first, -3.84% for the second.

First: CCCC(C#N)NC(=O)Cc1csc(CC)n1 (stereo unspecified)
Second: CCNC(=O)CNCc1c(C(C)C)nn(C)c1N1CCOCC1
The cytotoxicity at 10 µM of the first is higher: -2.08% for the first, -6.45% for the second.

Going from CC(C)CCN(C(=O)CCn1cc(S(N)(=O)=O)cn1)C1CC1 to CCNC(=O)[C@@H]1C[C@@H](N)CN1C(=O)Cc1cc(C)ccc1C, the cytotoxicity at 10 µM falls from 3.92% to 1.87%.

Compared with CN(C)CC(=O)N1CCO[C@@H]2CC(COCc3ccncc3)C[C@H]21 (stereo partly specified), CCN1C[C@@H]2[C@@H](OC)CCN(C(=O)Cc3ccsc3)[C@@H]2C1 is higher in cytotoxicity at 10 µM: -108% for the first, 0.11% for the second.

Compared with Cc1nc(C(=O)N[C@H]2COC[C@@H]2N2CCCCC2)cs1, Cc1nc(C2CCCN(C(=O)c3cc4c(s3)CCCC4)C2)no1 (stereo unspecified) is lower in cytotoxicity at 10 µM: 15.5% for the first, -7.03% for the second.

Compared with CC(C)(C)SCCN1CC(=O)N2CC[C@@H](O)C[C@H]2C1=O, COC(=O)c1cccn1C1CCN(C(=O)c2ccc(C)cc2O)CC1 is lower in cytotoxicity at 10 µM: 4.01% for the first, -6.97% for the second.

First: CCNC(=O)[C@@H]1C[C@@H](N)CN1C(=O)c1[nH]c2ccccc2c1CC
Second: O=c1cc(CN2CC[C@@H]3CC[C@H](C2)N3)c2cccc3c2n1CCC3
The cytotoxicity at 10 µM of the first is lower: 0.106% for the first, 9.64% for the second.

First: Cc1cc(CN(C)C2CCCN(Cc3noc(C4CC4)n3)C2)on1 (stereo unspecified)
Second: Cc1cccc(CN2CCCCC23CCNC3)n1 (stereo unspecified)
The cytotoxicity at 10 µM of the first is lower: -1.68% for the first, 1.49% for the second.

First: Cc1cc(NC(=O)c2ccc(-n3ncc(C#N)c3N)cc2)n(C)n1
Second: CC(C)C(=O)N(C)Cc1nc(N2CCCC2)ncc1-c1ccncc1
The cytotoxicity at 10 µM of the first is lower: -0.0414% for the first, 6.54% for the second.

First: CCS(=O)(=O)N1CCOCC2(CCN(c3ccccn3)C2)C1 (stereo unspecified)
Second: c1cnc(N2CC3(CCN(Cc4ccncc4)C3)C2)nc1
The cytotoxicity at 10 µM of the first is higher: 5.66% for the first, -82.8% for the second.

Compared with c1cc(CN2C[C@@H]3OCCN(CCN4CCCC4)[C@@H]3C2)cs1, CC1c2ncc(CN3CCN(C)CC3)n2CCN1Cc1ccc(F)cc1 (stereo unspecified) is higher in cytotoxicity at 10 µM: -1.46% for the first, 2.49% for the second.

Going from O=C(O)c1cc2c(nc1-c1ccsc1)CCN(C1CCOC1)CC2 (stereo unspecified) to O=C1C[C@@H]2CC[C@H](CN1)N2C(=O)Cc1ccsc1, the cytotoxicity at 10 µM falls from 15% to 1.6%.

In the case of CCc1nnc2n1CCN(C=C1NN=C(c3occc3C)O1)C2, the cytotoxicity at 10 µM is reported as -10%.
